Reference: ChEMBL document CHEMBL1134313, “Synthesis and biological evaluation of myoseverin derivatives: microtubule assembly inhibitors” (J Med Chem, 2001)

Experiments:
[1] = system: U-937; assay: Growth inhibition of human U937 cells; type: functional
Procedure, shortened: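 Proliferating U937 human leukemic cells were exposed to the compounds. Potency is reported as GI50, the concentration giving 50% growth inhibition. Toxicity was checked separately at up to 100 µM, as LC50.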

[2] = target: Tubulin (Bos taurus, UniProt Q6B856+Q862L2+Q862F3); assay: Inhibition of tubulin polymerization using bovine brain tubulin; type: functional
[3] = system: U-937; assay: Toxicity towards human U937 cells.; type: cell-based

Compound	GI50 [1]	IC50 [2]	LC50 [3]
COc1ccc(CNc2nc(NCc3ccc(OC)cc3)c3ncn(C4CCC4)c3n2)cc1	5 µM	5 µM	–
COc1ccc(CNc2nc(NCc3ccc(OC)cc3)c3[nH]cnc3n2)cc1	18 µM	50 µM	–
COc1ccc(CNc2nc(NCc3ccc(OC)cc3)c3ncn(C4CCCCC4)c3n2)cc1	0.2 µM	2 µM	–
COc1ccc(CNc2nc(NCc3ccc(OC)cc3)c3ncn(C4CCC(O)CC4)c3n2)cc1 (stereo unspecified)	2 µM	3 µM	–
COc1ccc(CNc2nc(NCc3ccc(OC)cc3)c3ncn(C4CCOC4)c3n2)cc1 (stereo unspecified)	4 µM	5 µM	–
COc1ccc(CNc2nc(NCc3ccc(OC)cc3)c3ncn(C4CCCC4)c3n2)cc1	2 µM	3 µM	–
COc1ccc(CNc2nc(NCc3ccc(OC)cc3)c3ncn(C4CCNCC4)c3n2)cc1	6 µM	5 µM	40 µM

Continued, in another order:

GI50 [1]	IC50 [2]	Compound	LC50 [3]
4 µM	8 µM	COc1ccc(CNc2nc(NCc3ccc(OC)cc3)c3ncn(C(C)C)c3n2)cc1 [MYOSEVERIN]	–
6 µM	25 µM	CCn1cnc2c(NCc3ccc(OC)cc3)nc(NCc3ccc(OC)cc3)nc21	–
12 µM	25 µM	COc1ccc(CNc2nc(NCc3ccc(OC)cc3)c3ncn(C)c3n2)cc1	–
